Measurements: ChEMBL document CHEMBL4477194, “Royal Jelly Constituents Increase the Expression of Extracellular Superoxide Dismutase through Histone Acetylation in Monocytic THP-1 Cells” (J Nat Prod, 2016)
The source made the active and inactive calls. The rule behind the calls is not given here.

What was measured:
THP-1 [1] = experiment: Cytotoxicity against human THP1 cells assessed as reduction in cell viability at 100 uM after 24 hrs by MTT assay; assay type: cell-based; settings: thp-1, 24 h
Summary of the method: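 THP-1 cells treated 24 h in 24-well plates; medium replaced with 10% FCS-RPMI 1640 containing 0.5 mg/mL MTT, 2 h at 37 °C, 5% CO2. Formazan dissolved in 2-propanol with 0.04 N HCl, read at 595 nm (reference 655 nm). Mean ± SD, n = 3.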

THP-1 [2] = experiment: Upregulation of HDAC10 mRNA expression in human THP1 cells at 100 uM after 24 hrs by RT-PCR method; assay type: functional, cell-based
Summary of the method: (§1)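 THP-1 cells in RPMI 1640 with 10% heat-inactivated FCS, 37 °C, 5% CO2. Seeded 2.0 × 10^6 cells per 3.5 cm dish and treated 24 h, at 1 mM for the 1 mM lines and 100 μM for the 100 μM lines. RNA extracted in TRIzol, then real-time RT-PCR normalized to 18S rRNA. Means ± SD of three independent experiments; ANOVA with Bonferroni post hoc.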

[3] = target: Histone deacetylase 1 (Homo sapiens) (UniProt Q13547); experiment: Upregulation of HDAC1 inhibition-mediated histone H3 acetylation-induced extracellular SOD expression in human THP1 cells at 100 uM after 12 hrs by chromatin immunoprecipitation method; assay type: cell-based
Summary of the method: (§2)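 THP-1 cells (5 × 10^6) treated 12 h, at 1 mM or 100 μM per line. Cross-linked with formaldehyde 5 min at room temperature and chromatin sonicated to 150–800 bp. Immunoprecipitated overnight on protein G beads and washed in RIPA I/II and TE. Eluted with RNase A and proteinase K. EC-SOD promoter binding expressed as % of input.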

[4] = target: Histone deacetylase 1 (Homo sapiens) (UniProt Q13547); experiment: Inhibition of HDAC1 in human THP1 cells assessed as increase in histone H4 acetylation level at 100 uM after 12 hrs by Western blot analysis relative to control; assay type: cell-based
Summary of the method: (§3)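 THP-1 cells treated 12 h at the indicated concentrations. Acetylated histone H3 and H4 detected by Western blot (20 μg protein, 12% SDS-PAGE, PVDF, primary antibodies 1:1000). Histone loading checked by Coomassie staining.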

THP-1 [5] = experiment: Downregulation of HDAC1 mRNA expression in human THP1 cells at 100 uM after 24 hrs by RT-PCR method; assay type: functional, cell-based; summary of the method: as §1
THP-1 [6] = experiment: Upregulation of HDAC4 mRNA expression in human THP1 cells at 100 uM after 24 hrs by RT-PCR method; assay type: functional, cell-based; summary of the method: as §1
Homo sapiens [7] = species: Homo sapiens; experiment: Upregulation of HDAC1 inhibition/ERK signalling activation-mediated extracellular SOD mRNA expression in human THP1 cells at 100 uM after 24 hrs in presence of ERK inhibitor U0126 by RT-PCR method; assay type: cell-based
Summary of the method: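 THP-1 cells pretreated 30 min with 5 μM U0126, then exposed to compound at 100 μM for 24 h. EC-SOD mRNA measured by real-time RT-PCR normalized to 18S rRNA.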

[8] = target: Histone deacetylase 1 (Homo sapiens) (UniProt Q13547); experiment: Inhibition of recombinant HDAC1 catalytic domain (unknown origin) using HDAC substrate at 100 uM preincubated for 1 hr followed by substrate addition measured after 30 mins by fluorescence assay relative to control
Summary of the method: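 Recombinant HDAC1 in assay buffer exposed to compound at 100 μM for 1 h. Fluorogenic HDAC substrate then added, 30 min at 37 °C in the dark. Developer added, 15 min at room temperature. Fluorescence read at ex 365 nm, em 410–460 nm, relative to untreated.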

Homo sapiens [9] = species: Homo sapiens; experiment: Upregulation of HDAC1 inhibition/ERK signalling activation-mediated extracellular SOD mRNA expression in human THP1 cells at 1 to 10 uM incubated for 24 hrs by RT-PCR method; assay type: cell-based
Summary of the method: (§4)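 THP-1 cells treated 24 h at the indicated concentrations, or at 100 μM for the indicated times. EC-SOD mRNA measured by real-time RT-PCR normalized to 18S rRNA. Means ± SD of three independent experiments.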

[10] = target: Histone deacetylase 1 (Homo sapiens) (UniProt Q13547); experiment: Inhibition of HDAC1 in human THP1 cells assessed as increase in histone H3 acetylation level at 100 uM after 12 hrs by Western blot analysis relative to control; assay type: cell-based; summary of the method: as §3
[11] = target: Histone deacetylase 1 (Homo sapiens) (UniProt Q13547); experiment: Upregulation of HDAC1 inhibition-mediated histone H4 acetylation-induced extracellular SOD expression in human THP1 cells at 100 uM after 12 hrs by chromatin immunoprecipitation method; assay type: cell-based; summary of the method: as §2
THP-1 [12] = experiment: Downregulation of HDAC5 mRNA expression in human THP1 cells at 100 uM after 24 hrs by RT-PCR method; assay type: functional, cell-based; summary of the method: as §1
THP-1 [13] = experiment: Downregulation of HDAC2 mRNA expression in human THP1 cells at 100 uM after 24 hrs by RT-PCR method; assay type: functional, cell-based; summary of the method: as §1
Homo sapiens [14] = species: Homo sapiens; experiment: Upregulation of HDAC1 inhibition/ERK signalling activation-mediated extracellular SOD mRNA expression in human THP1 cells at 100 uM by RT-PCR method; assay type: cell-based; settings: TDE = time-dependent effect; summary of the method: as §4
[15] = target: Histone deacetylase 1 (Homo sapiens) (UniProt Q13547); experiment: Inhibition of HDAC1 in human THP1 cells assessed as increase in histone H3 acetylation level at 50 uM after 12 hrs by Western blot analysis relative to control; assay type: cell-based; summary of the method: as §3
[16] = target: Histone deacetylase 1 (Homo sapiens) (UniProt Q13547); experiment: Inhibition of HDAC1 in human THP1 cells assessed as increase in histone H4 acetylation level at 50 uM after 12 hrs by Western blot analysis relative to control; assay type: cell-based; summary of the method: as §3
Homo sapiens [17] = species: Homo sapiens; experiment: Induction of ERK phosphorylation in human THP1 cells at 50 to 100 uM incubated for 3 hrs by Western blot analysis; assay type: cell-based
Summary of the method: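 THP-1 cells treated 3 h at the indicated concentrations. Whole-cell extracts, 20 μg protein, run on 12% SDS-PAGE and transferred to PVDF. Blocked in 1% BSA/PBS. Probed with anti-phospho-ERK and anti-ERK (1:1000), then biotin-conjugated secondary (1:1000).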

Homo sapiens [18] = species: Homo sapiens; experiment: Upregulation of HDAC1 inhibition/ERK signalling activation-mediated extracellular SOD protein expression in human THP1 cells at 100 uM incubated for 24 hrs by ELISA; assay type: cell-based
Summary of the method: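 THP-1 cells treated 24 h at 100 μM and collected in PBS. Cellular EC-SOD protein content measured by ELISA. Means ± SD of three independent experiments.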

THP-1 [19] = experiment: Downregulation of HDAC6 mRNA expression in human THP1 cells at 100 uM after 24 hrs by RT-PCR method; assay type: functional, cell-based; summary of the method: as §1
Homo sapiens [20] = species: Homo sapiens; experiment: Upregulation of HDAC1 inhibition/ERK signalling activation-mediated extracellular SOD protein expression in human THP1 cells at 1 uM after 24 hrs by ELISA; assay type: cell-based
Summary of the method: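 EC-SOD protein content was measured by ELISA in THP-1 cells after 24 h treatment, with cells collected in PBS. Cells were cultured in RPMI 1640 with 10% heat-inactivated FCS at 37 °C and 5% CO2. Values are mean ± SD of three independent experiments, compared against untreated cells.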

Homo sapiens [21] = species: Homo sapiens; experiment: Upregulation of HDAC1 inhibition/ERK signalling activation-mediated extracellular SOD mRNA expression in human THP1 cells at 1 uM after 24 hrs by RT-PCR method; assay type: cell-based
Summary of the method: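 THP-1 cells (RPMI 1640, 10% heat-inactivated FCS, 37 °C, 5% CO2) were seeded at 2.0 × 10^6 cells/dish and treated for 24 h. Cells were washed with cold PBS and lysed in TRIzol, then analysed by real-time RT-PCR normalized to 18S rRNA. Values are mean ± SD of three independent experiments, with ANOVA and Bonferroni tests.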

Chain of Histone deacetylase 1 (Homo sapiens) (Q13547 whole entry, the tested form may be a part): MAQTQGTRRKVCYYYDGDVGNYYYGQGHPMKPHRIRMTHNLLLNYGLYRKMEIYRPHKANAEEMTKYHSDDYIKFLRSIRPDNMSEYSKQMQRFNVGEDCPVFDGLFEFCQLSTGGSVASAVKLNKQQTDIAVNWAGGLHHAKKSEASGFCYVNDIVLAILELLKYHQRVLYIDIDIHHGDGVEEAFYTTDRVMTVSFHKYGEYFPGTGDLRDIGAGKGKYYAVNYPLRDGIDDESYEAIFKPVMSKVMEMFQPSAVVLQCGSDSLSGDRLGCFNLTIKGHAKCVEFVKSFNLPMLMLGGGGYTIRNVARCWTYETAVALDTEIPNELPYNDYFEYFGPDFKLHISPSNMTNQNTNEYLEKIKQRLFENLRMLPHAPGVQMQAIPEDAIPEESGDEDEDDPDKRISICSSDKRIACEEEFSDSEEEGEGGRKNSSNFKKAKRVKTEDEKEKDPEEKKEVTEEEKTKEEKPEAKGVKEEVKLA

With `CCCCCCC(/C=C/C(=O)OCC)OO` (stereo unspecified) the Activity (THP-1 [1]) was “Non-Toxic”, the Activity (THP-1 [2]) was “Active” and the Activity [3] was “Active”. For the same compound, the fold change (FC) [4] was 3.77, the Activity (THP-1 [5]) was “Active” and the Activity (THP-1 [6]) was “Active”. For the same compound, the Activity (Homo sapiens [7]) was “inactive”, the inhibition [8] was 50% and the Activity (Homo sapiens [9]) was “inactive”. The fold change (FC) [10] was 4.27, the Activity [11] was “Active” and the Activity (THP-1 [12]) was “Active”. For the same compound, the Activity (THP-1 [13]) was “Active”, the Activity (Homo sapiens [14]) was “Tde” and the fold change (FC) [15] was 1.82. The fold change (FC) [16] was 3.32, the Activity (Homo sapiens [17]) was “Active” and the Activity (Homo sapiens [18]) was “Active”. The Activity (THP-1 [19]) was “Active”.
With `CC(/C=C/C(=O)NO)=C\[C@@H](C)C(=O)c1ccc(N(C)C)cc1` the Activity (Homo sapiens [20]) was “Active” and the Activity (Homo sapiens [21]) was “Active”.
